Measured values as given in ChEMBL document CHEMBL2346664, “Synthesis, characterization and in vitro anticancer evaluation of novel 1,2,4-triazolin-3-one derivatives” (2013).

Legend:
Type in all cases: functional
[1] = tested on: SK-OV-3; assay: Growth inhibition of human SKOV3 cells assessed as cell growth at 10 '-6 M after 48 hrs by sulforhodamine B assay; settings: SK-OV-3, 48 h, read-out: Activity
[2] = tested on: SW-620; assay: Growth inhibition of human SW620 cells assessed as cell growth at 10 '-7 M after 48 hrs by sulforhodamine B assay; settings: SW-620, 48 h, read-out: Activity
[3] = tested on: BT-549; assay: Growth inhibition of human BT549 cells assessed as cell growth at 10 '-7 M after 48 hrs by sulforhodamine B assay; settings: BT-549, 48 h, read-out: Activity
Outline: (§1)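 Percent growth at each of the five concentrations of the 48 h continuous-exposure NCI SRB screen. Drug stocks were in DMSO at 400× the top final concentration and diluted in medium with gentamicin. Growth was calculated as [(Ti-Tz)/(C-Tz)]×100 when Ti ≥ Tz, or [(Ti-Tz)/Tz]×100 when Ti < Tz. Tz plates were fixed at drug addition; untreated wells served as control. Absorbance was read at 515 nm.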

[4] = tested on: SK-MEL-5; assay: Growth inhibition of human SK-MEL-5 cells assessed as growth inhibition at 10 uM after 48 hrs by sulforhodamine B assay; settings: SK-MEL-5, 48 h, read-out: GI
[5] = tested on: BT-549; assay: Growth inhibition of human BT549 cells assessed as cell growth at 10 '-8 M after 48 hrs by sulforhodamine B assay; settings: BT-549, 48 h, read-out: Activity; outline: as §1
[6] = tested on: MOLT-4; assay: Growth inhibition of human MOLT4 cells assessed as cell growth at 10 '-8 M after 48 hrs by sulforhodamine B assay; settings: MOLT-4, 48 h, read-out: Activity
[7] = tested on: COLO 205; assay: Growth inhibition of human COLO205 cells after 48 hrs by sulforhodamine B assay; settings: COLO 205, 48 h
Outline: (§2)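 NCI 60-cell-line five-dose screen. Cells were plated at 5,000–40,000/well by doubling time and grown 24 h at 37 °C, 5% CO2. Time-zero plates were TCA-fixed. Drug from DMSO stock was tested at 0.01, 0.1, 1, 10 and 100 µM final for 48 h continuous exposure. Read-out was SRB at 515 nm. GI50 is the concentration giving 50% reduction in net protein increase versus untreated control.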

[8] = tested on: HL-60(TB); assay: Growth inhibition of human HL-60(TB) cells assessed as cell growth at 10 '-4 M after 48 hrs by sulforhodamine B assay; settings: HL-60, 48 h, read-out: Activity
Outline: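 Five-dose NCI protocol with final concentrations of 0.01–100 µM and drug diluted from a DMSO stock (400× the top concentration) in medium with gentamicin. Cells were pre-incubated 24 h, then exposed 48 h at 37 °C. Suspension cells were fixed with 16% final TCA, SRB-stained and read at 515 nm. Percentage growth at each level was [(Ti−Tz)/(C−Tz)]×100, or [(Ti−Tz)/Tz]×100 when Ti < Tz.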

[9] = tested on: M14; assay: Growth inhibition of human M14 cells assessed as cell growth at 10 '-6 M after 48 hrs by sulforhodamine B assay; settings: M14, 48 h, read-out: Activity
[10] = Growth inhibition of human HCC2998 cells assessed as growth inhibition at 10 uM after 48 hrs by sulforhodamine B assay; settings: HCC 2998, 48 h, read-out: GI
[11] = tested on: RPMI-8226; assay: Growth inhibition of human RPMI8226 cells assessed as cell growth at 10 '-8 M after 48 hrs by sulforhodamine B assay; settings: RPMI-8226, 48 h, read-out: Activity
[12] = tested on: NCI-H23; assay: Growth inhibition of human NCI-H23 cells assessed as cell growth at 10 '-8 M after 48 hrs by sulforhodamine B assay; settings: NCI-H23, 48 h, read-out: Activity
[13] = tested on: SK-MEL-28; assay: Growth inhibition of human SK-MEL-28 cells assessed as cell growth at 10 '-7 M after 48 hrs by sulforhodamine B assay; settings: SK-MEL-28, 48 h, read-out: Activity
[14] = tested on: SF-268; assay: Growth inhibition of human SF268 cells after 48 hrs by sulforhodamine B assay; settings: SF-268, 48 h
[15] = tested on: RXF 393; assay: Growth inhibition of human RXF393 cells assessed as growth inhibition at 10 uM after 48 hrs by sulforhodamine B assay; settings: RXF 393, 48 h, read-out: GI
[16] = tested on: HT-29; assay: Growth inhibition of human HT-29 cells after 48 hrs by sulforhodamine B assay; settings: HT-29, 48 h; outline: as §2
[17] = tested on: A549; assay: Growth inhibition of human A549 cells assessed as growth inhibition at 10 uM after 48 hrs by sulforhodamine B assay; settings: A549, 48 h, read-out: GI
Outline: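 Percent growth inhibition from the single 10^-5 M NCI-60 screen, reported as 100 minus growth percent. Growth percent was measured after 48 h drug exposure at 37 °C, 5% CO2, using TCA fixation, SRB staining and absorbance at 515 nm, against untreated controls and time-zero plates.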

[18] = tested on: LOX IMVI; assay: Growth inhibition of human LOXIMVI cells assessed as cell growth at 10 '-8 M after 48 hrs by sulforhodamine B assay; settings: read-out: Activity
[19] = tested on: NCI-H522; assay: Growth inhibition of human NCI-H522 cells assessed as cell growth at 10 '-5 M after 48 hrs by sulforhodamine B assay; settings: NCI-H522, 48 h, read-out: Activity
[20] = Growth inhibition of human Hs 578T cells assessed as cell growth at 10 '-5 M after 48 hrs by sulforhodamine B assay; settings: read-out: Activity
[21] = tested on: SR; assay: Growth inhibition of human SR cells assessed as growth inhibition at 10 uM after 48 hrs by sulforhodamine B assay; settings: read-out: GI
[22] = tested on: SF-268; assay: Growth inhibition of human SF268 cells assessed as cell growth at 10 '-4 M after 48 hrs by sulforhodamine B assay; settings: SF-268, 48 h, read-out: Activity
[23] = tested on: HT-29; assay: Growth inhibition of human HT-29 cells assessed as cell growth at 10 '-5 M after 48 hrs by sulforhodamine B assay; settings: HT-29, 48 h, read-out: Activity
[24] = tested on: PC-3; assay: Growth inhibition of human PC3 cells assessed as cell growth at 10 '-4 M after 48 hrs by sulforhodamine B assay; settings: PC-3, 48 h, read-out: Activity
[25] = tested on: SNB-19; assay: Growth inhibition of human SNB19 cells assessed as growth inhibition at 10 uM after 48 hrs by sulforhodamine B assay; settings: SNB-19, 48 h, read-out: GI
[26] = Growth inhibition of human EKVX cells after 48 hrs by sulforhodamine B assay; outline: as §2
[27] = tested on: SN12C; assay: Growth inhibition of human SN12C cells assessed as cell growth at 10 '-8 M after 48 hrs by sulforhodamine B assay; settings: read-out: Activity
[28] = tested on: K562; assay: Growth inhibition of human K562 cells assessed as cell growth at 10 '-4 M after 48 hrs by sulforhodamine B assay; settings: K562, 48 h, read-out: Activity
[29] = read-out: LD50 (the source's name)

Structure (SMILES): Cc1cc(=O)oc2cc(OCCn3c(C)nn(-c4ccc(Cl)cc4)c3=O)ccc12
- growth at 1 µM [1]: 88%
- growth at 0.1 µM [2]: 98%
- growth at 0.1 µM [3]: 104%
- inhibition of growth at 10 µM [4]: 89.2%
- growth at 0.01 µM [5]: 105%
- growth at 0.01 µM [6]: 104%
- GI50 [7]: 2390 nM
- TGI [7]: 7340 nM
- CC50 [7, 29]: > 1000 nM
- growth at 100 µM [8]: 1%
- growth at 1 µM [9]: 67%
- inhibition of growth at 10 µM [10]: 53.3%
- growth at 0.01 µM [11]: 101%
- growth at 0.01 µM [12]: 98%
- growth at 0.1 µM [13]: 87%
- GI50 [14]: 1360 nM
- TGI [14]: > 1000 nM
- CC50 [14, 29]: > 1000 nM
- inhibition of growth at 10 µM [15]: 62.6%
- GI50 [16]: 3820 nM
- TGI [16]: > 1000 nM
- CC50 [16, 29]: > 1000 nM
- inhibition of growth at 10 µM [17]: 69.8%
- growth at 0.01 µM [18]: 96%
- growth at 10 µM [19]: 24%
- growth at 10 µM [20]: 28%
- inhibition of growth at 10 µM [21]: 78.8%
- growth at 100 µM [22]: 36%
- growth at 10 µM [23]: 14%
- growth at 100 µM [24]: 34%
- inhibition of growth at 10 µM [25]: 45.5%
- GI50 [26]: 1000 nM
- TGI [26]: > 1000 nM
- CC50 [26, 29]: > 1000 nM
- growth at 0.01 µM [27]: 94%
- growth at 100 µM [28]: 12%
